Values joined by “and” are separate entries in the source; they are usually repeats but may differ in a detail not shown here. Equal values may be shown once.

This is an account of results in ChEMBL document CHEMBL1133603, “Synthesis and antimalarial activity of artemisinin derivatives containing an amino group” (2000).

The first assay relates to Monkey. Put plainly: Percent parasitaemia before treatment at a dose of 10 mg/kg/day after oral administration on Plasmodium knowlesi in rhesus monkeys (7-day treatment). In kind it is functional, Cercopithecidae. The gist of the method: (§1)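 Rhesus monkeys inoculated intravenously on D0 with 2 × 107 P. knowlesi. Compounds given orally once daily D0–D6 (7-day treatment) at 3.16 or 10.0 mg/kg/day, as stated per line. Parasitaemia followed to assess clearance rapidity; cure or recrudescence also recorded.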
For `C[C@@H]1CCC2[C@@H](C)[C@@H](OCCN(C)C)O[C@@H]3O[C@@]4(C)CCC1[C@@]23OO4.O=C(O)C(=O)O` (stereo partly specified), the Parasitemia is reported as 42.5%.

In turn, `C[C@H]1C(OC(=O)CCC(=O)O)O[C@@H]2O[C@@]3(C)CCC4[C@H](C)CCC1[C@]42OO3` (stereo partly specified) gave a Parasitemia of 35%.

A further assay has as its system Monkey. Briefly: Percent parasitaemia before treatment at a dose of 10 mg/kg/day after oral administration on Plasmodium knowlesi in rhesus monkeyss (7-day treatment). In kind it is functional, Cercopithecidae. The gist of the method: as §1
With `C[C@@H]1CCC2[C@@H](C)[C@@H](OCCNCCO)O[C@@H]3O[C@@]4(C)CCC1[C@@]23OO4.O=C(O)/C=C\C(=O)O` (stereo partly specified), the Parasitemia is on record as 74%.

The next assay relates to Monkey. Put plainly: Percent parasitaemia before treatment at a dose of 3.16 mg/kg/day after oral administration on Plasmodium knowlesi in rhesus monkeys (7-day treatment). In kind it is functional, Cercopithecidae. The gist of the method:
as §1
Compound `C[C@@H]1CCC2[C@@H](C)[C@@H](OCCN(C)C)O[C@@H]3O[C@@]4(C)CCC1[C@@]23OO4.O=C(O)C(=O)O` (stereo partly specified) showed a Parasitemia of 51.5%.

Consider `C[C@H]1C(OC(=O)CCC(=O)O)O[C@@H]2O[C@@]3(C)CCC4[C@H](C)CCC1[C@]42OO3` (stereo partly specified), for which the Parasitemia was determined as 42.7%.

Another assay relates to Monkey. Briefly: Mean time for 50% reduction in parasitaemia at a dose of 10 mg/kg/day after oral administration on Plasmodium knowlesi in rhesus monkeys (7-day treatment). In kind it is functional, Cercopithecidae. The gist of the method:
as §1
In the case of `C[C@@H]1CCC2[C@@H](C)[C@@H](OCCN(C)C)O[C@@H]3O[C@@]4(C)CCC1[C@@]23OO4.O=C(O)C(=O)O` (stereo partly specified), the Reduction amounted to 6.25 h.

In the case of `C[C@H]1C(OC(=O)CCC(=O)O)O[C@@H]2O[C@@]3(C)CCC4[C@H](C)CCC1[C@]42OO3` (stereo partly specified), the Reduction came out at 8.21 h.

The test system of a further assay is Monkey. Put plainly: Mean time for 50% reduction in parasitaemia at a dose of 3.16 mg/kg/day after oral administration on Plasmodium knowlesi in rhesus monkeys (7-day treatment). In kind it is functional, Cercopithecidae. The gist of the method:
as §1
Compound `C[C@@H]1CCC2[C@@H](C)[C@@H](OCCN(C)C)O[C@@H]3O[C@@]4(C)CCC1[C@@]23OO4.O=C(O)C(=O)O` (stereo partly specified) showed a Reduction of 5.29 h.

`CCN(CC)CCO[C@H]1O[C@@H]2O[C@@]3(C)CCC4[C@H](C)CCC([C@H]1C)[C@]42OO3.O=C(O)C(=O)O` (stereo partly specified) registered a Reduction of 4.5 h.

Turning to `C[C@@H]1CCC2[C@@H](C)[C@@H](OCCNCCO)O[C@@H]3O[C@@]4(C)CCC1[C@@]23OO4.O=C(O)/C=C\C(=O)O` (stereo partly specified), the Reduction was found to be 4.5 h.

`C[C@@H]1CCC2[C@@H](C)[C@@H](OCCCN3CCOCC3)O[C@@H]3O[C@@]4(C)CCC1[C@@]23OO4.O=C(O)/C=C\C(=O)O` (stereo partly specified) displayed a Reduction of 5.19 h.

Consider `C[C@H]1C(OC(=O)CCC(=O)O)O[C@@H]2O[C@@]3(C)CCC4[C@H](C)CCC1[C@]42OO3` (stereo partly specified), for which the Reduction came out at 7.84 h.

A further assay has as its system Monkey. Briefly: Mean time for 90% reduction in parasitaemia at a dose of 10 mg/kg/day after oral administration on Plasmodium knowlesi in rhesus monkeys (7-day treatment). In kind it is functional, Cercopithecidae. The gist of the method:
as §1
`C[C@@H]1CCC2[C@@H](C)[C@@H](OCCN(C)C)O[C@@H]3O[C@@]4(C)CCC1[C@@]23OO4.O=C(O)C(=O)O` (stereo partly specified): the Reduction worked out at 13.98 h.

The compound `C[C@H]1C(OC(=O)CCC(=O)O)O[C@@H]2O[C@@]3(C)CCC4[C@H](C)CCC1[C@]42OO3` (stereo partly specified) registered a Reduction of 13.74 h.

In the next assay the test system is Monkey. Briefly: Mean time for 90% reduction in parasitaemia at a dose of 3.16 mg/kg/day after oral administration on Plasmodium knowlesi in rhesus monkeys (7-day treatment). In kind it is functional, Cercopithecidae. The gist of the method: as §1
With `C[C@@H]1CCC2[C@@H](C)[C@@H](OCCN(C)C)O[C@@H]3O[C@@]4(C)CCC1[C@@]23OO4.O=C(O)C(=O)O` (stereo partly specified), the Reduction turned out to be 12.09 h.

Regarding `CCN(CC)CCO[C@H]1O[C@@H]2O[C@@]3(C)CCC4[C@H](C)CCC([C@H]1C)[C@]42OO3.O=C(O)C(=O)O` (stereo partly specified), the Reduction is 11.38 h.

`C[C@@H]1CCC2[C@@H](C)[C@@H](OCCNCCO)O[C@@H]3O[C@@]4(C)CCC1[C@@]23OO4.O=C(O)/C=C\C(=O)O` (stereo partly specified) returned a Reduction of 11.38 h.

Compound `C[C@@H]1CCC2[C@@H](C)[C@@H](OCCCN3CCOCC3)O[C@@H]3O[C@@]4(C)CCC1[C@@]23OO4.O=C(O)/C=C\C(=O)O` (stereo partly specified) displayed a Reduction of 11.8 h.

In turn, `C[C@H]1C(OC(=O)CCC(=O)O)O[C@@H]2O[C@@]3(C)CCC4[C@H](C)CCC1[C@]42OO3` (stereo partly specified) came in with a Reduction of 13.3 h.

A further assay relates to Monkey. Briefly: Time of clearance after oral administration on Plasmodium knowlesi in rhesus monkeys (7-day treatment). In kind it is functional, Cercopithecidae. The gist of the method: as §1
Compound `C[C@@H]1CCC2[C@@H](C)[C@@H](OCCN(C)C)O[C@@H]3O[C@@]4(C)CCC1[C@@]23OO4.O=C(O)C(=O)O` (stereo partly specified) returned a Parasite_Clearance_time of 44 h.

The compound `CCN(CC)CCO[C@H]1O[C@@H]2O[C@@]3(C)CCC4[C@H](C)CCC([C@H]1C)[C@]42OO3.O=C(O)C(=O)O` (stereo partly specified) had a Parasite_Clearance_time of 52 h.

`C[C@@H]1CCC2[C@@H](C)[C@@H](OCCNCCO)O[C@@H]3O[C@@]4(C)CCC1[C@@]23OO4.O=C(O)/C=C\C(=O)O` (stereo partly specified) gave a Parasite_Clearance_time of 52 h.

In turn, `C[C@@H]1CCC2[C@@H](C)[C@@H](OCCCN3CCOCC3)O[C@@H]3O[C@@]4(C)CCC1[C@@]23OO4.O=C(O)/C=C\C(=O)O` (stereo partly specified) came in with a Parasite_Clearance_time of 40 h.

As to `C[C@H]1C(OC(=O)CCC(=O)O)O[C@@H]2O[C@@]3(C)CCC4[C@H](C)CCC1[C@]42OO3` (stereo partly specified), the Parasite_Clearance_time was 50 h and 54 h.

The subject of the next assay is Plasmodium berghei. Put plainly: Antimalarial activity against Plasmodium berghei […] after subcutaneous dose. In kind it is functional. The gist of the method:
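Mice inoculated intraperitoneally on day 0 with 1.5 × 107 P. berghei K173 parasitized cells. Test agents dissolved or ground in water or peanut oil, given once daily D0–D3 at 0.625, 1.25, 2.5, 5 and 10 mg/kg, orally or subcutaneously. Blood smears taken D4, stained and examined by microscopy.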
For the compound `C[C@@H]1CCC2[C@@H](C)[C@@H](OCCN(C)C)O[C@@H]3O[C@@]4(C)CCC1[C@@]23OO4.O=C(O)C(=O)O` (stereo partly specified), the SD50 came to 24.57 mg/kg/day and the SD90 was determined as 255.83 mg/kg/day.

For the compound `CCN(CC)CCO[C@H]1O[C@@H]2O[C@@]3(C)CCC4[C@H](C)CCC([C@H]1C)[C@]42OO3.O=C(O)C(=O)O` (stereo partly specified), the SD50 was determined as 24.57 mg/kg/day and the SD90 was determined as 255.83 mg/kg/day.

The compound `C[C@@H]1CCC2[C@@H](C)[C@@H](OCCNCCO)O[C@@H]3O[C@@]4(C)CCC1[C@@]23OO4.O=C(O)/C=C\C(=O)O` (stereo partly specified) registered an SD50 of 27.66 mg/kg/day and an SD90 of 165.96 mg/kg/day.

For `C[C@@H]1CCC2[C@@H](C)[C@@H](OCCCN3CCOCC3)O[C@@H]3O[C@@]4(C)CCC1[C@@]23OO4.O=C(O)/C=C\C(=O)O` (stereo partly specified), the SD50 worked out at 5.57 mg/kg/day and the SD90 was 302.49 mg/kg/day.

Another assay deals with Plasmodium berghei. Briefly: Antimalarial activity against Plasmodium berghei K173 after peroral dose.
Take `C[C@@H]1CCC2[C@@H](C)[C@@H](OCCN(C)C)O[C@@H]3O[C@@]4(C)CCC1[C@@]23OO4.O=C(O)C(=O)O` (stereo partly specified): the SD50 came to 1.61 mg/kg/day.

The compound `C[C@@H]1CCC2[C@@H](C)[C@@H](OCCNCCO)O[C@@H]3O[C@@]4(C)CCC1[C@@]23OO4.O=C(O)/C=C\C(=O)O` (stereo partly specified) had an SD50 of 1.74 mg/kg/day.

`C[C@@H]1CCC2[C@@H](C)[C@@H](OCCCN3CCOCC3)O[C@@H]3O[C@@]4(C)CCC1[C@@]23OO4.O=C(O)/C=C/C(=O)O` (stereo partly specified) came in with an SD50 of 1.33 mg/kg/day.

`C[C@@H]1CCC2[C@@H](C)[C@@H](OCCN3CCOCC3)O[C@@H]3O[C@@]4(C)CCC1[C@@]23OO4.O=C(O)/C=C\C(=O)O` (stereo partly specified) showed an SD50 of 1.82 mg/kg/day.

For `C[C@@H]1CCC2[C@@H](C)[C@@H](OCCCN3CCOCC3)O[C@@H]3O[C@@]4(C)CCC1[C@@]23OO4.O=C(O)/C=C\C(=O)O` (stereo partly specified), the SD50 turned out to be 1.82 mg/kg/day.

Regarding `C[C@@H]1CCC2[C@@H](C)[C@@H](OCCN3CCOCC3)O[C@@H]3O[C@@]4(C)CCC1[C@@]23OO4.O=C(O)C(=O)O` (stereo partly specified), the SD50 is 1.61 mg/kg/day.

`C[C@H]1C(OC(=O)CCC(=O)O)O[C@@H]2O[C@@]3(C)CCC4[C@H](C)CCC1[C@]42OO3` (stereo partly specified) registered an SD50 of 6.33 mg/kg/day.

Another assay has as its system Plasmodium berghei. The description is as above. The source holds these as a separate data set.
Turning to `C[C@@H]1CCC2[C@@H](C)[C@@H](OCCN(C)C)O[C@@H]3O[C@@]4(C)CCC1[C@@]23OO4.O=C(O)C(=O)O` (stereo partly specified), the SD90 came out at 4.71 mg/kg/day.

`C[C@@H]1CCC2[C@@H](C)[C@@H](OCCNCCO)O[C@@H]3O[C@@]4(C)CCC1[C@@]23OO4.O=C(O)/C=C\C(=O)O` (stereo partly specified): the SD90 was 5.08 mg/kg/day.

As for `C[C@@H]1CCC2[C@@H](C)[C@@H](OCCCN3CCOCC3)O[C@@H]3O[C@@]4(C)CCC1[C@@]23OO4.O=C(O)/C=C/C(=O)O` (stereo partly specified), the SD90 turned out to be 11.19 mg/kg/day.

Turning to `C[C@@H]1CCC2[C@@H](C)[C@@H](OCCN3CCOCC3)O[C@@H]3O[C@@]4(C)CCC1[C@@]23OO4.O=C(O)/C=C\C(=O)O` (stereo partly specified), the SD90 was determined as 7.29 mg/kg/day.

For the compound `C[C@@H]1CCC2[C@@H](C)[C@@H](OCCCN3CCOCC3)O[C@@H]3O[C@@]4(C)CCC1[C@@]23OO4.O=C(O)/C=C\C(=O)O` (stereo partly specified), the SD90 is 5.28 mg/kg/day.

Take `C[C@@H]1CCC2[C@@H](C)[C@@H](OCCN3CCOCC3)O[C@@H]3O[C@@]4(C)CCC1[C@@]23OO4.O=C(O)C(=O)O` (stereo partly specified): the SD90 amounted to 5.26 mg/kg/day.

Take `C[C@H]1C(OC(=O)CCC(=O)O)O[C@@H]2O[C@@]3(C)CCC4[C@H](C)CCC1[C@]42OO3` (stereo partly specified): the SD90 is 23.39 mg/kg/day.
